For 37 sequences, folding enthalpy and Tm results are on record in the array DNA melting data of Ke et al. (doi:10.1101/2024.01.08.574731).

Data set [1] is described as follows: folding enthalpy; higher = less favourable; fluorescence melt of hairpins on a sequencing array, two-state fit. Particulars: sodium 0.088 M. A digest of the protocol:
(§1)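 With Cy3 and quencher oligos annealed, library hairpins on a sequenced MiSeq flow cell were imaged for Cy3 fluorescence in 50 mM Na-HEPES pH 8.0, 25 mM NaCl, in 2.5 °C steps up to 60 °C. Melting temperature and folding enthalpy were derived from bootstrapped two-state fits of signals normalised to pre-quench Cy3 and to control constructs. Four replicates were combined by inverse variance, with fitted temperatures raised by 9.35 °C to match UV melts.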

A short description of data set [2]: melting temperature; fluorescence melt of hairpins on a sequencing array, two-state fit, raised by 9.35 °C to match UV melts. Particulars: sodium 0.088 M. A digest of the protocol:
as §1

As for CGCGGACAATTCCGCG ((((((....)))))), the folding enthalpy in data set [1] was -30.5 kcal/mol. Further, the Tm in data set [2] was determined as 62.2 °C.

Turning to CGCGGACCTTCCGCG ((((((...)))))), the folding enthalpy in data set [1] was -28.5 kcal/mol. In addition, in data set [2], the Tm was found to be 69.2 °C.

Consider CGCGGACGAATCCGCG ((((((....)))))), for which, in data set [1], the folding enthalpy is -33.2 kcal/mol. Besides, in data set [2], the Tm worked out at 68.5 °C.

Take CGCGGACGATCCGCG ((((((...)))))): the folding enthalpy in data set [1] is -35.3 kcal/mol. In addition, the Tm in data set [2] was found to be 63.2 °C.

Consider CGCGGACGCTCCGCG ((((((...)))))), for which the folding enthalpy in data set [1] is -31.7 kcal/mol. Besides, in data set [2], the Tm came out at 66.6 °C.

For the sequence CGCGGACTGTCCGCG ((((((...)))))), the folding enthalpy in data set [1] is -42.3 kcal/mol. For the same sequence, the Tm in data set [2] was found to be 64.7 °C.

With CGCGGATAGTTCCGCG ((((((....)))))), in data set [1], the folding enthalpy was -35.4 kcal/mol. The Tm in data set [2] turned out to be 68.5 °C.

With CGCGGATGATTCCGCG ((((((....)))))), in data set [1], the folding enthalpy is -31.2 kcal/mol. In data set [2], the Tm was found to be 69.3 °C.

For the sequence CGCGGATTGCTCCGCG ((((((....)))))), in data set [1], the folding enthalpy is -48.8 kcal/mol. Also, the Tm in data set [2] is 64.9 °C.

In the case of CGCGGTCGGAAACGAGCG (((..(((....)))))), in data set [1], the folding enthalpy was -15.1 kcal/mol. In addition, the Tm in data set [2] was 56.1 °C.

Turning to CGCGTCGGAAACGAAGCG (((.(((....))).))), the folding enthalpy in data set [1] was -34 kcal/mol. In addition, in data set [2], the Tm worked out at 56.7 °C.

Take CGCTAGCGGAAACGCGCG (((..(((....)))))): the folding enthalpy in data set [1] was -25.3 kcal/mol. For the same sequence, in data set [2], the Tm amounted to 52.7 °C.

As to CGCTCCGGAAACGGCGCG (((.(((....))).))), the folding enthalpy in data set [1] was -39.5 kcal/mol. Further, the Tm in data set [2] is 56.9 °C.

On to CGCTCGGAAACGATTGCG ((((((....)))..))), for which the folding enthalpy in data set [1] was -25.4 kcal/mol. Moreover, the Tm in data set [2] worked out at 39.8 °C.

On to CGCTTCGGAAACGAGGCG (((.(((....))).))), for which the folding enthalpy in data set [1] is -42.4 kcal/mol. Further, the Tm in data set [2] was found to be 55.9 °C.

Turning to CGCTTTCGGAAACGAGCG (((..(((....)))))), the folding enthalpy in data set [1] was -24.9 kcal/mol. The Tm in data set [2] is 36.1 °C.

With CGGACCGGAAACGGCCCG (((.(((....))).))), in data set [1], the folding enthalpy is -39.9 kcal/mol. In addition, the Tm in data set [2] amounted to 56.4 °C.

For the sequence CGGACGGAAACGTCTCCG ((((((....)))..))), in data set [1], the folding enthalpy is -11.3 kcal/mol. Also, the Tm in data set [2] turned out to be 35.7 °C.

Turning to CGGACGGAAACGTGTCCG ((((((....)))..))), the folding enthalpy in data set [1] is -32.8 kcal/mol. Also, in data set [2], the Tm stood at 49.5 °C.

In the case of CGGAGCCGGAAACGGCCG (((..(((....)))))), in data set [1], the folding enthalpy is -11.2 kcal/mol. The Tm in data set [2] was 46.6 °C.

Regarding CGGCCACGGAAACGTCCG (((..(((....)))))), the folding enthalpy in data set [1] is -10.4 kcal/mol. In data set [2], the Tm stood at 33.6 °C.

Take CGGCCCGGAAACGGTCCG (((.(((....))).))): the folding enthalpy in data set [1] is -45.1 kcal/mol. In addition, the Tm in data set [2] turned out to be 55.3 °C.

As to CGGCCGGAAACGGATCCG ((((((....)))..))), the folding enthalpy in data set [1] was -22 kcal/mol. Also, the Tm in data set [2] was 39.8 °C.

As for CGGCCGGAAACGGGCCCG ((((((....)))..))), the folding enthalpy in data set [1] is -9.66 kcal/mol. In data set [2], the Tm was found to be 46.8 °C.

For the sequence CGGCCGGAAACGGGTCCG ((((((....)))..))), the folding enthalpy in data set [1] was -18.6 kcal/mol. Besides, the Tm in data set [2] turned out to be 50.4 °C.

As to CGGCCGGAAACGGTCCCG ((((((....)))..))), in data set [1], the folding enthalpy is -13.1 kcal/mol. In data set [2], the Tm was determined as 41 °C.

As to CGGCCTCGGAAACGACCG (((..(((....)))))), the folding enthalpy in data set [1] was -18.7 kcal/mol. Also, the Tm in data set [2] stood at 34.5 °C.

CGGCGCGGAAACGCACCG (((.(((....))).))): the folding enthalpy in data set [1] was -29.3 kcal/mol. Moreover, the Tm in data set [2] was 67.4 °C.

As for CGGCGCGGAAACGCCCCG (((.(((....))).))), the folding enthalpy in data set [1] was -17.5 kcal/mol. Besides, in data set [2], the Tm was 52 °C.

For CGGCTTCGGAAACGACCG (((..(((....)))))), in data set [1], the folding enthalpy was -18.2 kcal/mol. In data set [2], the Tm is 37.9 °C.

Regarding CGGGAACGGAAACGTCCG (((..(((....)))))), the folding enthalpy in data set [1] was -22.2 kcal/mol. Further, the Tm in data set [2] worked out at 43.1 °C.

For CGGGCACGGAAACGTCCG (((..(((....)))))), the folding enthalpy in data set [1] was -19.9 kcal/mol. The Tm in data set [2] was 38.9 °C.

On to CGGGCGGAAACGCATCCG ((((((....)))..))), for which, in data set [1], the folding enthalpy was -15.9 kcal/mol. In data set [2], the Tm was determined as 44.3 °C.

With CGGGGACGGAAACGTCCG (((..(((....)))))), in data set [1], the folding enthalpy was -7.9 kcal/mol. For the same sequence, in data set [2], the Tm is 50.2 °C.

On to CGGGGGCGGAAACGCCCG (((..(((....)))))), for which the folding enthalpy in data set [1] is -6.12 kcal/mol. Further, in data set [2], the Tm turned out to be 52.2 °C.

Turning to CGGGTACGGAAACGTCCG (((..(((....)))))), the folding enthalpy in data set [1] was -20 kcal/mol. Moreover, in data set [2], the Tm was determined as 40 °C.

CGGGTCGGAAACGAACCG (((.(((....))).))): the folding enthalpy in data set [1] was -42.8 kcal/mol. The Tm in data set [2] came out at 59.6 °C.
